A selection: hits, their analogues and other compounds. The true share with any hit is near 5.3%.
EphB4 antag: EphB4-ephrin-B2 interaction antagonists, primary screen, biochemical, TNYL-RAW peptide probe, fluorescence polarization; inhibition, % at 7 µM; Ephrin type-B receptor 4 (Homo sapiens), P54760; EphB4 LBD / TNYL-RAW-Alexa532 peptide; 0.15% of 97,000 active;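 active = inhibition above the screen-wide mean inhibition plus 3 SD, cut at about 15% in these data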
FAK inh: FAK kinase inhibitors, primary screen, biochemical | Focal adhesion kinase 1 (Homo sapiens), Q05397 | biochemical FAK kinase activity assay | inhibition, %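 (tested at 7 µM)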 | 0.84% of 97,000 active | AID 727, 2007; in the data active = inhibition above about 19%
Cav3 T inh: Cav3.2 calcium influx blockers – cell-based, Fluo-4 calcium fluorescence, FDSS, MLSMR library, primary screen. Cav3.2-expressing cells; hits give low values. B-score at 10 µM. 4% of 100,000 active. AID 449739, 2010;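 active = single-dose well whose peak fluorescence ratio is a statistical outlier from its plate by either plate-standardised score or position-corrected B-score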
PLK1 kinase inh: human PLK1 kinase inhibitors, primary screen, biochemical, TR-FRET; recombinant PLK1 kinase, TR-FRET peptide phosphorylation; inhibition, % at 10 µM; 0.53% of 97,000 active;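 active = inhibition of 50% or more in the single-concentration screen; inactive = inhibition below 50%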
Target sequence (P53350 whole entry, looked up): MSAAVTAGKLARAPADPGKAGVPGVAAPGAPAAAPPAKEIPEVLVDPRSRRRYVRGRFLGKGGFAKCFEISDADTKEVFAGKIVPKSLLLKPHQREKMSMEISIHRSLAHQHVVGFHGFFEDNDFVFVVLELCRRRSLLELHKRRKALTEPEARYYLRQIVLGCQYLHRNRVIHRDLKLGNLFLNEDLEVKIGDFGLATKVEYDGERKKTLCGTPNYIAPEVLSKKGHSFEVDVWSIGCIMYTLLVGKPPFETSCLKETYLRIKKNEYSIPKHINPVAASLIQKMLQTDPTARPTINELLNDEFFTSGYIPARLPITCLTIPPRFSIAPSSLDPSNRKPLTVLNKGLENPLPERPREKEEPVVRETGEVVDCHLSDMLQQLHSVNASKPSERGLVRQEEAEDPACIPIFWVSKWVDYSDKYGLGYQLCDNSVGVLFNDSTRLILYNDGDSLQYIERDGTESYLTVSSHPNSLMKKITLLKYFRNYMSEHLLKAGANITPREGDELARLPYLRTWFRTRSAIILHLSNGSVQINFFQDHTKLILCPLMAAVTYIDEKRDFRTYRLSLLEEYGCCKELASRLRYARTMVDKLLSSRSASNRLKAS
Rev-RRE block: HIV-1 Rev-RRE binding inhibitors, primary screen, biochemical, FRET, protein-RNA interaction; P05866; Rev peptide-RRE RNA binding; inhibition, % at 8 µM; 0.79% of 97,000 active;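 active = inhibition above the screen-wide mean plus 3 SD, cut at about 35% in these data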
Target sequence (P05866 whole entry, looked up): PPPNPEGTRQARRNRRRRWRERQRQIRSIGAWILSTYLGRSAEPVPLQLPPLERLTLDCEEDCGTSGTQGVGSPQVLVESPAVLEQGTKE
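Probe or stimulus: fluorescein-Rev peptide as binding partner; assay system: Cy5-tagged RRE RNA duplex with fluorescein-tagged Rev peptide; timing: 5 min compound–RNA preincubation, then 15 min with peptide, 25 °C; medium: HEPES pH 7.5 buffer with KCl, MgCl2, NaCl and EDTA; signal: fluorescein-to-Cy5 FRET, 480 nm excitation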
PLK1 PBD inh: Plk1 polo box domain binding inhibitors, primary screen, biochemical, fluorescence polarization | Plk1 PBD phosphopeptide binding | 0.13% of 97,000 active | inhibition, %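 (tested at about 20 µM)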 | Serine/threonine-protein kinase PLK1 (Homo sapiens), P53350; in the data active = inhibition above about 34%, passing the limit was not always enough
Each line names hits and unclear results; the compound was inactive in the other large screens; [ ] = another dose, or the depositor's remark.

CCCOc1cc(C)c(S(=O)(=O)NCCOC)cc1C	none
COc1ccccc1N1CCN(Cc2nc(N)nc(Nc3ccc(C)c(Cl)c3)n2)CC1	Cav3 T inh -5.7
CCOC(=O)c1ccccc1NC(=O)CSc1nnnn1C	none
C/C(N)=C(/C#N)C(=O)CSc1nc(C2CCCCC2)n(-c2ccccc2)n1	Cav3 T inh -5.1 (no result: EphB4 antag, FAK inh, PLK1 kinase inh, Rev-RRE block, PLK1 PBD inh)
Cc1ccc(-c2nnc(SCC(=O)Nc3nc4c(s3)CCCC4)n2C)cc1	none
COCCn1nnnc1C(c1cccs1)N1CCN(c2cc(C)ccc2C)CC1 (centres undefined)	Cav3 T inh -4.3
COc1ccccc1N1CCN(C(=O)Cn2nc(C(F)(F)F)c3c2CCC3)CC1	none
C=C(C)C(=O)Nc1cccc(C2=NOC3(C2)C[C@@H](C(N)=O)N(C(=O)/C=C/C=C/C)C3)c1 (some centres undefined)	none (no result: EphB4 antag, FAK inh, PLK1 kinase inh, Rev-RRE block, PLK1 PBD inh)
Cc1cc(C)c2cc(CN(Cc3ccco3)C(=O)NCc3ccccc3)c(=O)[nH]c2c1	Cav3 T inh -7.1 (no result: EphB4 antag, FAK inh, PLK1 kinase inh, Rev-RRE block, PLK1 PBD inh)
Cc1sccc1C1C(C#N)=C(N)SC(N)=C1C#N	Rev-RRE block 74.6 (no result: Cav3 T inh)
O=C(CSc1ccccn1)Nc1nc2ccc(Br)cc2s1	none
CCC(C)c1ccc(NC(=S)NCc2cccs2)cc1 (centres undefined)	Cav3 T inh -3.2
CC(=O)C(N=Nc1ccccc1)(Sc1nnc(-c2ccccc2)n1-c1ccccc1)C(C)=O	Cav3 T inh -4.4
CCOC(=O)/C=C/C(=O)OCC(=O)Nc1ccc(Cl)cn1	Cav3 T inh 3.4
Nn1c(=O)[nH]c2ccccc2c1=O	none (no result: EphB4 antag, FAK inh, PLK1 kinase inh, Rev-RRE block, PLK1 PBD inh)
CN(C)C(=O)C(CCN1CCC(O)(c2ccc(Cl)cc2)CC1)(c1ccccc1)c1ccccc1	Cav3 T inh -4.63 (no result: EphB4 antag, FAK inh, PLK1 kinase inh, Rev-RRE block, PLK1 PBD inh)
COc1ccccc1N1CCN(C(c2ccc(Cl)cc2)c2nnnn2C(C)(C)C)CC1 (centres undefined)	none
CC1=C(C(=O)Nc2ccccc2F)C(c2ccsc2)C2=C(CC(c3ccccc3)CC2=O)N1 (centres undefined)	Cav3 T inh -6.53
O=C(CCSc1ccc(Cl)cc1)NC12CC3CC(CC(C3)C1)C2	none
C#CC(CC)(CC)NC(=S)Nc1cccc(C(C)=O)c1	none
O=C(CSc1nc2cc(Cl)ccc2s1)c1cc2ccccc2o1	Rev-RRE block 68.3 (no result: Cav3 T inh)
NC(=O)CC[C@@H]1NC(=O)[C@@H]2CCCN2C(=O)c2cc([N+](=O)[O-])cc(I)c2NCCCC[C@@H](C(=O)NC(CC(=O)O)C(N)=O)NC1=O (some centres undefined)	none (no result: EphB4 antag, FAK inh, PLK1 kinase inh, Rev-RRE block, PLK1 PBD inh)
CCOC(=O)c1cc2n(c1/N=C/N(C)C)-c1ccccc1C2=O	Cav3 T inh -3.9, Rev-RRE block 135.2[fluorescence artefact?]
COC(=O)c1cc2sc(Cl)cc2n1CC(=O)NCCC(C)C	none
Cc1cc(C)nc(N(C#N)Cc2cccc3ccccc23)n1	Cav3 T inh -5.19
O=C(Nc1ccc(Cl)cc1)[C@@H]1[C@@H]2C(=O)N(c3ccc(Cl)cc3Cl)C(=O)[C@@H]2[C@H]2C=CC=NN21	Cav3 T inh -4.7
CC(=O)c1ccc(OCC(O)CN2CCN(c3ccccn3)CC2)cc1 (centres undefined)	PLK1 kinase inh 69
CCCCN1CC(C(=O)NCc2ccc(C)cc2)CC1=O (centres undefined)	none
CC(=O)OCCNc1cc(N2CCN(C)CC2)c2noc3c2c1C(=O)c1ccccc1-3	none (no result: EphB4 antag, FAK inh, PLK1 kinase inh, Rev-RRE block, PLK1 PBD inh)
O=C(Nc1ccc(-c2csc(Nc3cccc(C(F)(F)F)c3)n2)cc1)c1cc([N+](=O)[O-])cc(C(F)(F)F)c1	none (no result: EphB4 antag, FAK inh, PLK1 kinase inh, Rev-RRE block, PLK1 PBD inh)
CCCOn1c(OCC(C)C)nc2ccccc2c1=O	Cav3 T inh -5
COCCOC(=O)C1=C(C)NC(=O)NC1c1cccs1 (centres undefined)	none
COc1ccc(CCN2CCC(Nc3nc4ccccc4n3Cc3ccc(F)cc3)CC2)cc1	Cav3 T inh -4.96 (no result: EphB4 antag, FAK inh, PLK1 kinase inh, Rev-RRE block, PLK1 PBD inh)
COc1ccc(Oc2c(-c3ccc(O)cc3O)n[nH]c2C)cc1	Cav3 T inh -8.82
CC1=C(C(=O)OCc2ccccc2)C(c2ccc(C)o2)C2=C(CCCC2=O)N1 (centres undefined)	none (no result: EphB4 antag, FAK inh, PLK1 kinase inh, Rev-RRE block, PLK1 PBD inh)
N#C/C(=C(/O)COC(=O)CCc1ccc(S(=O)(=O)N2CCOCC2)cc1)c1nc2ccccc2[nH]1	Rev-RRE block 45.2
Cc1ccc2c(N)c(C(=O)N(c3ccccc3)c3ccccc3)sc2n1	none
CCCc1nc2n[nH]c(N)c2c2c1CCC2	none (no result: EphB4 antag, FAK inh, PLK1 kinase inh, Rev-RRE block, PLK1 PBD inh)
CC1=C(C)CS(=O)N(c2ccc(S(N)(=O)=O)cc2)C1 (centres undefined)	Cav3 T inh -7.18
Cc1cc2nnc(SC3CCCCN(C(=O)c4ccc(F)cc4)C3=O)n2c2ccccc12 (centres undefined)	none (no result: Cav3 T inh)
COc1ccc(C2Oc3ccccc3C3=C2C(c2cccs2)n2ncnc2N3)cc1 (centres undefined)	Cav3 T inh -7.1
CCOC(=O)Cc1csc(NC(=O)c2c(-c3c(Cl)cccc3Cl)noc2C)n1	Cav3 T inh -4.85
O=C(COC(=O)C1c2ccccc2Oc2ccccc21)Nc1ccc2c(c1)OCO2	Cav3 T inh -4.3
O=C(COc1ccc2ccccc2c1)Nc1cccc2cccnc12	none
Cc1cc(SCC(=O)c2ccc3c(c2)OCO3)nc2ccccc12	none
CC(C)(C)c1ccc(S(=O)(=O)NCCOCC(F)(F)C(F)F)cc1	Cav3 T inh -3.77
Cc1cccc(OCCCSc2nc3ccc(C)cc3[nH]2)c1	Cav3 T inh -4.6
Cc1cc(C)c2cc(CN(CCO)C(=O)Nc3ccc(F)cc3)c(=O)[nH]c2c1	none
Cc1ccc2cc(CN(Cc3ccco3)C(=O)C3CCCCC3)c(=O)[nH]c2c1C	none
Cc1n[nH]c(C)c1S(=O)(=O)N1CCc2ccccc21	none
CCOC(=O)Cc1csc(NC(=O)c2sc3nc4ccc(C)cc4cc3c2N)n1	Rev-RRE block 80.6[fluorescence artefact?]
CCOc1ccc2cc(/C=C/C(=O)c3ccco3)c(Cl)nc2c1	Rev-RRE block 52.7 (no result: Cav3 T inh)
OC(CCCN1CCC(O)(c2ccc(Cl)cc2)CC1)c1ccc(F)cc1 (centres undefined)	none (no result: EphB4 antag, FAK inh, PLK1 kinase inh, Rev-RRE block, PLK1 PBD inh)
Cc1cc(/C=C2\SC(=S)NC2=O)c(C)n1C1CC1	Rev-RRE block 65.1 (no result: Cav3 T inh)
CCOC(=O)C[C@H]1c2cc(F)ccc2S(=O)(=O)N1Cc1ccc(OC)cc1	none (no result: EphB4 antag, FAK inh, PLK1 kinase inh, Rev-RRE block, PLK1 PBD inh)
C=CCn1c(SCc2cccc(C#N)c2)nnc1-c1ccccc1O	none
CC(C)(C)c1ccc(S(=O)(=O)NCCc2ccncc2)cc1	none
